# Results from ChEMBL document CHEMBL4371044, “Celastrol Promotes Weight Loss in Diet-Induced Obesity by Inhibiting the Protein Tyrosine Phosphatases PTP1B and TCPTP in the Hypothalamus” (J Med Chem, 2018).
# The source made the active and inactive calls. The rule behind the calls is not given here.
# Tests used:
# [1] = target: T1, Tyrosine-protein phosphatase non-receptor type 2 (Homo sapiens) (UniProt P17706); assay: Inhibition of human N-terminal His6-tagged TCPTP catalytic domain (1 to 296 residues) expressed in Escherichia coli strain Rosetta2 (DE3) by NMR spectroscopy
# T1 sequence (whole entry): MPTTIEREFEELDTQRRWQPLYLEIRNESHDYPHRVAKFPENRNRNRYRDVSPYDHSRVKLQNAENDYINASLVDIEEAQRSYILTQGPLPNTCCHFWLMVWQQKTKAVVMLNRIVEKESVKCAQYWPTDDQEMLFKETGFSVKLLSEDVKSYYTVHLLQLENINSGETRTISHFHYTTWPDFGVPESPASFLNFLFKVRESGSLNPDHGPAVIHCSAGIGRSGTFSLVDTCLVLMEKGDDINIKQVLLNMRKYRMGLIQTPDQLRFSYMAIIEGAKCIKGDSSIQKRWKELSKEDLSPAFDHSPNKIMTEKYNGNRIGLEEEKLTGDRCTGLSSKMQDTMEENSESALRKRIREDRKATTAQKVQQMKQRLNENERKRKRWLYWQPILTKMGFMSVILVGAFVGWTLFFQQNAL
# [2] = target: T2, Tyrosine-protein phosphatase non-receptor type 1 (Homo sapiens) (UniProt P18031); assay: Inhibition of human N-terminal His6-tagged PTP1B catalytic domain (1 to 298 residues) expressed in Escherichia coli strain Rosetta2 (DE3) up to 500 uM using pNPP as substrate preincubated for 10 mins followed by substrate addition and measured after 10 mins by […]
# T2 sequence (whole entry): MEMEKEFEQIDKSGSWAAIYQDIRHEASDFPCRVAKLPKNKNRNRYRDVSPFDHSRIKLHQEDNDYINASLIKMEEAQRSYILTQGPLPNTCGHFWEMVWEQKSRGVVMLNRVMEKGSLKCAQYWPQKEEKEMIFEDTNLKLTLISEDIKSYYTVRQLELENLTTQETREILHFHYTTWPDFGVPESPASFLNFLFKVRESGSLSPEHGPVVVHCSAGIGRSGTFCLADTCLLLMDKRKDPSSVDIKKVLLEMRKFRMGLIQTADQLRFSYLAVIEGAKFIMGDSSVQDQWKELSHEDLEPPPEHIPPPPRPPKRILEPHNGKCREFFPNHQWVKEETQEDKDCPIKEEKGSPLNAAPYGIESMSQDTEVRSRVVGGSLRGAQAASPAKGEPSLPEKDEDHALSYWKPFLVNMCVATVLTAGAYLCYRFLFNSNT
# [3] = target: T3, Tyrosine-protein phosphatase non-receptor type 1 (Homo sapiens, UniProt P18031); assay: Binding affinity to human N-terminal His6-tagged PTP1B catalytic domain (1 to 298 residues) expressed in Escherichia coli strain Rosetta2 (DE3) by switch sense technology based assay
# T3 sequence (P18031 whole entry): T2 sequence (whole entry)
# Procedure, shortened: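 switchSENSE, fluorescence proximity mode: PTP1B1−298 immobilized on chip, analyte injected at increasing concentrations up to 100 μM at 100 μL/min in PE40 buffer (10 mM phosphate pH 7.4, 40 mM NaCl, 50 μM EGTA/EDTA, 0.05% Tween 20). Buffer rinse for dissociation, recorded at the three highest concentrations; kon, koff, KD fitted.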
# [4] = target: T1, Tyrosine-protein phosphatase non-receptor type 2 (Homo sapiens); assay: (§1) Inhibition of human N-terminal His6-tagged TCPTP catalytic domain (1 to 336 residues) expressed in Escherichia coli strain Rosetta2 (DE3) using DiFMUP as substrate preincubated for 10 mins followed by substrate addition and measured after 10 mins in presence of 10 fold higher enzyme concentration by fluorescence assay
# Procedure, shortened: (§2)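 DiFMUP IC50 assay (1 nM enzyme, 10 min preincubation, substrate at Km, 37 °C, ex 358/em 455 nm), repeated as an aggregation check under three altered conditions: 10-fold enzyme (10 nM), 0.05% Tween 20, or 0.1 mg/mL BSA in buffer.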
# [5] = target: T1, Tyrosine-protein phosphatase non-receptor type 2 (Homo sapiens); assay: as §1, with “Non competitive inhibition” for “Inhibition”, “mins” for “mins in presence of 10 fold higher enzyme concentration”, “assay Michaelis-Menten plot analysis” for “assay”
# [6] = tested on: Mus musculus; assay: Antiobesity activity in high fat diet-induced obese Ptpn1fl/fl null C57BL/6 mouse treated with rAAV-CMV-Cre-GFP for deletion of PTP1B and TCPTP assessed as reduction in body weight at 100 ug/kg, ip for 10 consecutive days; type: functional, organism-based
# [7] = Inhibition of mouse LMPTP-A (1 to 158 residues) expressed in Escherichia coli strain BL21(DE3) using DiFMUP as substrate preincubated for 10 mins followed by substrate addition and measured after 10 mins by fluorescence assay
# Procedure, shortened: (§3)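 Selectivity panel on enzymes expressed in E. coli BL21(DE3), purified by nickel affinity then size exclusion. DiFMUP fluorescence assay run as for PTP1B/TCPTP, with per-enzyme conditions in a supplementary table; nonlinear regression for IC50; three independent experiments.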
# [8] = target: T3, Tyrosine-protein phosphatase non-receptor type 1; assay: Inhibition of human N-terminal His6-tagged PTP1B catalytic domain (1 to 393 residues) expressed in Escherichia coli strain Rosetta2 (DE3) using DiFMUP as substrate preincubated for 10 mins followed by substrate addition and measured after 10 mins by fluorescence assay
# Procedure, shortened: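 Tag-cleaved, SEC-purified enzyme at 1 nM, preincubated 10 min with compound at 15 concentrations from 0–500 μM (5% DMSO final) in 25 mM Bis-Tris propane pH 7.5, 50 mM NaCl, 2 mM EDTA. DiFMUP added at each construct's Km (10, 7, 10, 9 μM for PTP1B1−298, PTP1B1−393, TCPTP1−296, TCPTP1−336). Read ex 358/em 455 nm continuously 10 min at 37 °C; triplicate; log(inhibitor)-response fit.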
# [9] = target: T2, Tyrosine-protein phosphatase non-receptor type 1 (Homo sapiens); assay: Non-competitive inhibition of human N-terminal His6-tagged PTP1B catalytic domain (1 to 393 residues) expressed in Escherichia coli strain Rosetta2 (DE3) at 500 uM in presence of 4'-aminoxanilic acid by STD-NMR spectroscopic method
# [10] = target: Tyrosine-protein phosphatase non-receptor type 6 (Homo sapiens, UniProt P29350); assay: Inhibition of human SHP1 (245 to 521 residues) expressed in Escherichia coli strain BL21(DE3) using DiFMUP as substrate preincubated for 10 mins followed by substrate addition and measured after 10 mins by fluorescence assay; procedure, shortened: as §3
# [11] = tested on: Mus musculus; assay: Antiobesity activity in high fat diet-induced obese Ptpn2fl/fl null C57BL/6 mouse assessed as hypophagia at 100 ug/kg, ip for 10 consecutive days; type: functional, organism-based
# [12] = target: T2, Tyrosine-protein phosphatase non-receptor type 1 (Homo sapiens); assay: Binding affinity to human N-terminal His6-tagged PTP1B catalytic domain (1 to 298 residues) expressed in Escherichia coli strain Rosetta2 (DE3) assessed as association half life using DiFMUP as substrate preincubated for 10 mins followed by substrate addition measured for 10 mins fluorescence assay
# [13] = target: T1, Tyrosine-protein phosphatase non-receptor type 2 (Homo sapiens); assay: Inhibition of human N-terminal His6-tagged TCPTP catalytic domain (1 to 336 residues) expressed in Escherichia coli strain Rosetta2 (DE3) using DiFMUP as substrate preincubated for 10 mins followed by substrate addition and measured after 10 mins in presence of 0.1 mg/ml BSA by fluorescence assay; procedure, shortened: as §2
# [14] = target: T2, Tyrosine-protein phosphatase non-receptor type 1 (Homo sapiens); assay: Inhibition of human N-terminal His6-tagged PTP1B catalytic domain (1 to 393 residues) expressed in Escherichia coli strain Rosetta2 (DE3) up to 500 uM using pNPP as substrate preincubated for 10 mins followed by substrate addition and measured after 10 mins by […]
# Sequence of Tyrosine-protein phosphatase non-receptor type 6 (P29350 whole entry, the tested form may be a part): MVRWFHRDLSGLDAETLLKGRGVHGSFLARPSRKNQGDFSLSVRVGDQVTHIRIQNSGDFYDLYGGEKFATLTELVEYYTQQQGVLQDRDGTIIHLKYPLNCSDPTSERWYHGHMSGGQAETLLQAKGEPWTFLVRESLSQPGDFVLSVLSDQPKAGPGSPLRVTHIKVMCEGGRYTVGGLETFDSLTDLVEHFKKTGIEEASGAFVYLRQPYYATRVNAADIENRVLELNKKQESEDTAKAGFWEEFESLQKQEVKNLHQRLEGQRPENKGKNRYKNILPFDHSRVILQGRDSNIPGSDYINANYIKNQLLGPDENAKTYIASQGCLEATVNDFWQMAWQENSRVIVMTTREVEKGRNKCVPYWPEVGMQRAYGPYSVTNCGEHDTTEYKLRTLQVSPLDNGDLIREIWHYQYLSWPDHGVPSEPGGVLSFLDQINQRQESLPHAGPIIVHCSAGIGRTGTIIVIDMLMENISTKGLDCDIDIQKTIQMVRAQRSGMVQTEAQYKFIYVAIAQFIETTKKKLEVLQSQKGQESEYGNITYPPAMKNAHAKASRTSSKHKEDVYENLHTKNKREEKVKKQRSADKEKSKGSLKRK
smiles,measurement,setting,value
CC1=C(O)C(=O)C=C2C1=CC=C1[C@@]2(C)CC[C@@]2(C)[C@@H]3C[C@](C)(C(=O)O)CC[C@]3(C)CC[C@]12C [CELASTROL],Activity,[1],Active
same,inhibition,[2],Active
same,Kd,[3],6.08 µM
same,inhibition,[4],Active
same,inhibition,[5],Active
same,Activity,[6],inactive
same,IC50,[7],95.3 µM
same,IC50,[8],2.1 µM
same,inhibition,[9],Active
same,IC50,[10],3.1 µM
same,inhibition,[11],Active
same,T1/2,[12],31.9 min
same,inhibition,[13],Active
same,inhibition,[14],Active
